Reference: ChEMBL document CHEMBL5303300, “EUbOPEN Chemogenomics Library - Multiplex” (2023)
“And” between values parts separate entries of the source, which are not always exact repeats. Equal values may be shown once.

Key:
[1] = tested on: Fibroblast; experiment: Multiplex assay against human fibroblast; format: toxicity, cell-based; conditions: number of replicates 2
Summary of the method: (§1)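 Four dyes were applied at seeding to live cells: Hoechst33342, BioTracker Green Microtubule Cytoskeleton Dye, MitoTracker Red and Annexin V Alexa Fluor 680. Imaging after compound addition used a CQ1 microscope at 37°C and 5% CO2. CellPathfinder machine-learning gating then sorted cells into Hoechst high-intensity objects or normal cells, normal cells into healthy, pyknosed or fragmented nuclei, and pyknosed cells into mitotic or apoptotic, with tubulin, mitochondrial-mass and membrane-permeability phenotypes given as per cents of healthy-nucleus cells.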

[2] = tested on: HEK-293T; experiment: Multiplex assay against HEK293T; format: toxicity, cell-based; conditions: human, number of replicates 2; summary of the method: as §1
[3] = 12 h, 1 µM, compound concentration 1 uM
[4] = 12 h, 10 µM, compound concentration 10 uM
[5] = 24 h, 1 µM, compound concentration 1 uM
[6] = 24 h, 10 µM, compound concentration 10 uM
[7] = 48 h, 1 µM, compound concentration 1 uM
[8] = 48 h, 10 µM, compound concentration 10 uM

## CCn1c(-c2nonc2N)nc2cncc(C(=O)N3CC[C@H](N)C3)c21.Cl
[1]; [3]
  Population Apoptotic (%): 33% and 45%
  Population Fragmented Nuclei (%): 6% and 11%
  Population Healthy Nuclei (%): 73% and 74%
  Population Hoechst High Intensity Objects (%): 0%
  Population Membrane Permeable-Phenotype (%): 6% and 1%
  Population Mitochondria Different-Phenotype (%): 0% and 1%
  Population Mitotic Cells (%): 66% and 54%
  Population Normal (%): 100%
  Population Pyknosed Nuclei (%): 19% and 13%
  Population Tubulin-Different-Phenotype (%): 2% and 4%
  Total Cell Count: 202 and 240
[1]; [4]
  Population Apoptotic (%): 9% and 19%
  Population Fragmented Nuclei (%): 6% and 12%
  Population Healthy Nuclei (%): 65% and 67%
  Population Hoechst High Intensity Objects (%): 0%
  Population Membrane Permeable-Phenotype (%): 3% and 1%
  Population Mitochondria Different-Phenotype (%): 1% and 2%
  Population Mitotic Cells (%): 90% and 80%
  Population Normal (%): 99% and 100%
  Population Pyknosed Nuclei (%): 28% and 20%
  Population Tubulin-Different-Phenotype (%): 11% and 6%
  Total Cell Count: 196 and 295
[1]; [5]
  Population Apoptotic (%): 50% and 69%
  Population Fragmented Nuclei (%): 4% and 10%
  Population Healthy Nuclei (%): 83% and 78%
  Population Hoechst High Intensity Objects (%): 0%
  Population Membrane Permeable-Phenotype (%): 4% and 2%
  Population Mitochondria Different-Phenotype (%): 0%
  Population Mitotic Cells (%): 50% and 30%
  Population Normal (%): 100%
  Population Pyknosed Nuclei (%): 11%
  Population Tubulin-Different-Phenotype (%): 2% and 5%
  Total Cell Count: 191 and 224
[1]; [6]
  Population Apoptotic (%): 23%
  Population Fragmented Nuclei (%): 8% and 10%
  Population Healthy Nuclei (%): 76% and 77%
  Population Hoechst High Intensity Objects (%): 0%
  Population Membrane Permeable-Phenotype (%): 2% and 0%
  Population Mitochondria Different-Phenotype (%): 4% and 2%
  Population Mitotic Cells (%): 76%
  Population Normal (%): 100%
  Population Pyknosed Nuclei (%): 15% and 11%
  Population Tubulin-Different-Phenotype (%): 10% and 3%
  Total Cell Count: 196 and 266
[1]; [7]
  Population Apoptotic (%): 86% and 66%
  Population Fragmented Nuclei (%): 6% and 10%
  Population Healthy Nuclei (%): 85%
  Population Hoechst High Intensity Objects (%): 0%
  Population Membrane Permeable-Phenotype (%): 3% and 2%
  Population Mitochondria Different-Phenotype (%): 0%
  Population Mitotic Cells (%): 13% and 33%
  Population Normal (%): 100%
  Population Pyknosed Nuclei (%): 7% and 4%
  Population Tubulin-Different-Phenotype (%): 1% and 3%
  Total Cell Count: 196 and 220
[1]; [8]
  Population Apoptotic (%): 57% and 69%
  Population Fragmented Nuclei (%): 11% and 9%
  Population Healthy Nuclei (%): 72% and 80%
  Population Hoechst High Intensity Objects (%): 0%
  Population Membrane Permeable-Phenotype (%): 2% and 1%
  Population Mitochondria Different-Phenotype (%): 0%
  Population Mitotic Cells (%): 42% and 30%
  Population Normal (%): 100% and 99%
  Population Pyknosed Nuclei (%): 15% and 9%
  Population Tubulin-Different-Phenotype (%): 2% and 3%
  Total Cell Count: 184 and 264
[2]; [3]
  Population Apoptotic (%): 31% and 33%
  Population Fragmented Nuclei (%): 2%
  Population Healthy Nuclei (%): 81% and 83%
  Population Hoechst High Intensity Objects (%): 7% and 5%
  Population Membrane Permeable-Phenotype (%): 4% and 1%
  Population Mitochondria Different-Phenotype (%): 10% and 8%
  Population Mitotic Cells (%): 68% and 66%
  Population Normal (%): 92% and 94%
  Population Pyknosed Nuclei (%): 16% and 14%
  Population Tubulin-Different-Phenotype (%): 33% and 38%
  Total Cell Count: 694 and 685
[2]; [4]
  Population Apoptotic (%): 21% and 43%
  Population Fragmented Nuclei (%): 2%
  Population Healthy Nuclei (%): 84% and 78%
  Population Hoechst High Intensity Objects (%): 5% and 4%
  Population Membrane Permeable-Phenotype (%): 1% and 0%
  Population Mitochondria Different-Phenotype (%): 12% and 15%
  Population Mitotic Cells (%): 78% and 56%
  Population Normal (%): 94% and 95%
  Population Pyknosed Nuclei (%): 13% and 19%
  Population Tubulin-Different-Phenotype (%): 38% and 31%
  Total Cell Count: 716 and 454
[2]; [5]
  Population Apoptotic (%): 46% and 37%
  Population Fragmented Nuclei (%): 3%
  Population Healthy Nuclei (%): 84% and 86%
  Population Hoechst High Intensity Objects (%): 6% and 5%
  Population Membrane Permeable-Phenotype (%): 2%
  Population Mitochondria Different-Phenotype (%): 2% and 3%
